“And” between values parts separate entries of the source, which are not always exact repeats. Equal values may be shown once. Where a name gives a salt, the structure may show the parent alone.
Assays:
Cavia porcellus [1] = assay: Ex vivo inhibition of ADP induced guinea pig platelet aggregation following 0.08 mmol/kg administration.; type: functional
Procedure, shortened: (§1)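 Fasted male rats (~200 g) or guinea pigs (~300 g), n=5-10, dosed orally (5 mL/kg) in 1% methylcellulose; methylcellulose alone as control. Killed with CO2 after 2 h. Vena cava blood citrated (102 mM rat, 129 mM guinea pig); PRP adjusted to 800000/µL (rat) or 500000/µL (guinea pig). EC25 for first-phase ADP aggregation (max 8 µM) interpolated from two 2-fold-spaced ADP levels. Dose ratio = treated/control mean EC25; Student's t-test. Some groups tested as pooled PRP.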

Cavia porcellus [2] = assay: Ex vivo inhibition of collagen induced guinea pig platelet aggregation following 0.08 mmol/kg administration.; type: functional
Procedure, shortened: (§2)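 Male rats (~200 g) or guinea pigs (~300 g), overnight fasted, n=5-10, received compound orally in 1% methylcellulose (5 mL/kg); vehicle-only controls. After 2 h, CO2 kill and vena cava blood into citrate (102 mM rat, 129 mM guinea pig). PRP set to 800000/µL (rat) or 500000/µL (guinea pig). Collagen EC50 (response of 50 mm; max 50 µg/mL) interpolated from a log plot. Dose ratio = treated/control mean EC50; t-test. Pooled PRP sometimes used.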

Cavia porcellus [3] = assay: The compound was tested ex vivo at a dose of 0.04 mmol/kg for collagen induced platelet aggregation in guinea pig; type: functional; procedure, shortened: as §2
Cavia porcellus [4] = assay: The compound was tested ex vivo at a dose of 0.04 mmol/kg for ADP induced platelet aggregation in guinea pig; type: functional; procedure, shortened: as §1
Cavia porcellus [5] = assay: The compound was tested ex vivo at a dose of 0.15 mmol/kg for collagen induced platelet aggregation in guinea pig; type: functional; procedure, shortened: as §2
Cavia porcellus [6] = assay: The compound was tested ex vivo at a dose of 0.15 mmol/kg for ADP induced platelet aggregation in guinea pig; type: functional; procedure, shortened: as §1
Rattus norvegicus [7] = assay: The compound was tested ex vivo at a dose of 0.3 mmol/kg for collagen induced platelet aggregation in rat; type: functional; procedure, shortened: as §2
Rattus norvegicus [8] = assay: The compound was tested ex vivo at a dose of 0.15 mmol/kg for collagen induced platelet aggregation in rat; type: functional; procedure, shortened: as §2
Rattus norvegicus [9] = assay: The compound was tested ex vivo at a dose of 0.15 mmol/kg for ADP induced platelet aggregation in rat; type: functional; procedure, shortened: as §1
Rattus norvegicus [10] = assay: The compound was tested ex vivo at a dose of 0.15 mmol/kg for ADP induced platelet aggregation in rat
Rattus norvegicus [11] = assay: The compound was tested at a dose of 0.15 mmol/kg ex vivo for collagen induced platelet aggregation in rat; type: functional; procedure, shortened: as §2
Cavia porcellus [12] = assay: The compound was tested ex vivo at a dose of 0.08 mmol/kg for collagen induced platelet aggregation in guinea pig; type: functional; procedure, shortened: as §2
Cavia porcellus [13] = assay: The compound was tested ex vivo at a dose of 0.08 mmol/kg for ADP induced platelet aggregation in guinea pig; type: functional; procedure, shortened: as §1
Rattus norvegicus [14] = assay: The compound was tested ex vivo at a dose of 0.08 mmol/kg for collagen induced platelet aggregation in rat; type: functional; procedure, shortened: as §2
Rattus norvegicus [15] = assay: The compound was tested ex vivo at a dose of 0.08 mmol/kg for ADP induced platelet aggregation in rat; type: functional; procedure, shortened: as §1
Cavia porcellus [16] = assay: The compound was tested at a dose of 0.08 mmol/kg ex vivo for collagen induced platelet aggregation in guinea pig; type: functional; procedure, shortened: as §2
Cavia porcellus [17] = species: Cavia porcellus; assay: The compound was tested ex vivo for collagen induced platelet aggregation in guinea pig; type: functional; procedure, shortened: as §2
Cavia porcellus [18] = species: Cavia porcellus; assay: The compound was tested ex vivo for ADP induced platelet aggregation in guinea pig; type: functional; procedure, shortened: as §1
Homo sapiens [19] = species: Homo sapiens; assay: In vitro inhibitory activity against human platelet aggregation in the presence of Adenosine diphosphate; type: functional
Procedure, shortened: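 Human citrated PRP, platelet count adjusted to 350000/µL with autologous platelet-poor plasma. 90 µL PRP preincubated 3 min at 37 °C with compound or saline (DMF vehicle where needed), stirred at 1100 rpm. ADP chosen per preparation to give a clear first-phase response (typically 1 µM). Photometric read-out: maximum rise in light transmission within 1 min. IC50 determined.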

Homo sapiens [20] = species: Homo sapiens; assay: In vitro inhibitory activity against human platelet aggregation in the presence of collagen; type: functional, organism-based
Rattus norvegicus [21] = species: Rattus norvegicus; assay: The compound was tested ex vivo for ADP induced platelet aggregation in rat; type: functional; procedure, shortened: as §1
Rattus norvegicus [22] = species: Rattus norvegicus; assay: The compound was tested ex vivo for collagen induced platelet aggregation in rat; type: functional; procedure, shortened: as §2
Homo sapiens [23] = assay: The compound was tested ex vivo at a dose of 0.1 mmol/kg for ADP induced platelet aggregation in rat

O=c1c2ccccc2sn1CCCN1CCCC1 showed an Activity (Cavia porcellus [1]) of 2 and an Activity (Cavia porcellus [2]) of 6.2.

With CCN(CC)CCn1sc2cc(C)cc(C)c2c1=O the “Dose ratio (treated/control collagen EC50)” value (Cavia porcellus [3]) was over 17 and the Activity (Cavia porcellus [4]) was 2.2.

For COc1cc2sn(CCCc3ccccn3)c(=O)c2cc1OC, the “collagen EC50 dose ratio (treated/control)” value (Cavia porcellus [5]) was over 27 and the Activity (Cavia porcellus [6]) was 2.4.

With O=c1c2ccccc2sn1CCO the Activity (Rattus norvegicus [7]) was 1.3.

For O=c1c2ccccc2sn1CCCN1CC2CCC(CC2)C1, the Activity (Cavia porcellus [1]) was 1.2 and the Activity (Cavia porcellus [2]) was 1.8.

O=c1c2ccccc2sn1-c1ccccn1 showed an Activity (Rattus norvegicus [7]) of 0.9.

For O=c1c2ccccc2sn1-c1ccccc1, the Activity (Rattus norvegicus [8]) was 1.1 and the Activity (Rattus norvegicus [9]) was 0.9.

For O=c1c2ccccc2sn1CCCCN1CC2CCC(CC2)C1, the Activity (Cavia porcellus [1]) was 1.6 and the Activity (Cavia porcellus [2]) was 4.1.

COc1cc2sn(CCCN3CC4CCC(CC4)C3)c(=O)c2cc1OC was tested, and the Activity (Cavia porcellus [1]) was 0.9 and the Activity (Cavia porcellus [2]) was 1.6.

Compound O=c1c2ccccc2sn1CCCCCN1CCCCC1 has an Activity (Cavia porcellus [1]) of 1.3 and an Activity (Cavia porcellus [2]) of 1.1.

Compound Cc1cc2sn(CCN3CC4CCC(CC4)C3)c(=O)c2cc1C has an Activity (Cavia porcellus [5]) of 0.7, an Activity (Rattus norvegicus [10]) of 1 and an Activity (Rattus norvegicus [11]) of 1. It also gave an Activity (Rattus norvegicus [9]) of 1.3.

With Cc1cc(C)c2c(=O)n(CCN3CCCC3)sc2c1 the Activity (Cavia porcellus [12]) was over 23, the Activity (Cavia porcellus [1]) was over 32 and the Activity (Cavia porcellus [2]) was over 23. For the same compound, the Activity (Cavia porcellus [13]) was over 32.

With O=c1c2ccccc2sn1CCN1CCCCC1 the Activity (Cavia porcellus [1]) was 1.4, the Activity (Rattus norvegicus [14]) was 4 and the Activity (Rattus norvegicus [15]) was 1.7. The Activity (Cavia porcellus [2]) was 5.

Cc1cc(C)c2c(=O)n(CCCCN3CC4CCC(CC4)C3)sc2c1 was tested, and the “Dose ratio (treated/control collagen EC50)” value (Cavia porcellus [3]) was 1.1 and the Activity (Cavia porcellus [4]) was 0.8.

For O=c1c2ccccc2sn1CCCCN1CCOCC1, the Activity (Cavia porcellus [1]) was 1.1 and the Activity (Cavia porcellus [2]) was 2.4.

Work on O=c1c2ccccc2sn1CCCN1CCOCC1 yielded an Activity (Cavia porcellus [1]) of 1.3 and an Activity (Cavia porcellus [2]) of 2.5.

For COc1cc2sn(CCCCN3CCCCC3)c(=O)c2cc1OC, the Activity (Cavia porcellus [1]) was 1.1 and the Activity (Cavia porcellus [2]) was 1.6.

In the case of COc1cc2sn(CCCN3CCCCC3)c(=O)c2cc1OC, the Activity (Cavia porcellus [1]) is reported as 1.1 and the Activity (Cavia porcellus [16]) is reported as 2.5.

In the case of O=c1c2ccccc2sn1CCN1CCOCC1, the Activity (Rattus norvegicus [8]) is reported as 1 and the Activity (Rattus norvegicus [9]) is reported as 1.

For Cc1cc(C)c2c(=O)n(CCc3ccccn3)sc2c1, the “Dose ratio (treated/control collagen EC50)” value (Cavia porcellus [3]) was 1.6 and the Activity (Cavia porcellus [4]) was 1.

In the case of COc1cc2sn(CCCCCCN3CC4CCC(CC4)C3)c(=O)c2cc1OC, the “collagen EC50 dose ratio (treated/control)” value (Cavia porcellus [17]) is reported as 2 and the Activity (Cavia porcellus [18]) is reported as 1.1.

For COc1cc2sn(CCCCCN3CC4CCC(CC4)C3)c(=O)c2cc1OC, the “collagen EC50 dose ratio (treated/control)” value (Cavia porcellus [17]) was 4.1 and the Activity (Cavia porcellus [18]) was 1.7.

Work on Cc1cc2sn(CCN3CCCC3)c(=O)c2cc1C yielded an Activity (Cavia porcellus [5]) of over 10, an Activity (Cavia porcellus [6]) of 1.9 and an Activity (Rattus norvegicus [8]) of 2.7. For the same compound, the Activity (Rattus norvegicus [9]) was 1.4.

For COc1cc2sn(CCN3CCCCC3)c(=O)c2cc1OC, the “collagen EC50 dose ratio (treated/control)” value (Cavia porcellus [5]) was 7.3, the Activity (Cavia porcellus [6]) was 1.9 and the Activity (Rattus norvegicus [8]) was 2.2. The Activity (Rattus norvegicus [9]) was 1.1.

O=c1c2cc(Cl)c(Cl)cc2sn1CCN1CC2CCC(CC2)C1 was tested, and the Activity (Rattus norvegicus [7]) was 1.

With CC(=O)Oc1ccccc1C(=O)O [ASPIRIN] the IC50 (Homo sapiens [19]) was over 1 mM, the Activity (Cavia porcellus [18]) was 1 and the IC50 (Homo sapiens [20]) was 0.068 mM. The Activity (Rattus norvegicus [21]) was 1.1 and 1 and the Activity (Rattus norvegicus [22]) was 1.5 and 1.8.

In the case of Clc1ccccc1CN1CCc2sccc2C1 [TICLOPIDINE HYDROCHLORIDE], the IC50 (Homo sapiens [20]) is reported as 1.06 mM and the IC50 (Homo sapiens [23]) is reported as 2 mM.

From ChEMBL document CHEMBL1122845, “Inhibitors of blood platelet aggregation. Effects of some 1,2-benzisothiazol-3-ones on platelet responsiveness to adenosine diphosphate and collagen” (J Med Chem, 1985)
